Here are results for 17 compounds from ChEMBL document CHEMBL3227959, “2'-O-Acyl-6-thioinosine cyclic 3',5'-phosphates as prodrugs of thioinosinic acid” (J Med Chem, 1979).

Data set [1] has as its system S49. Kind of data set: Cytotoxicity against wild type mouse S49 cells assessed as growth inhibition after 72 hrs by trypan blue exclusion assay. It is filed as functional, cell-based. Conditions: S49, 72 h. Put shortly: (§1)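 S49 mouse T-lymphoma cells, pre-grown 24 h to keep growth exponential and asynchronous, were plated at 10^5 cells/mL in complete Dulbecco's modified Eagle medium. Agents were added in 30 mM NaHCO3. After 72 h at 37 °C, cells were counted by Coulter counter. Initial density was subtracted and growth expressed as a fraction of drug-free wells. EC50 was read from the percent-inhibition versus concentration plot, reported as mean ± SE. Trypan blue was used to check cytolysis.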

The test system of data set [2] is S49. Kind of data set: Cytotoxicity against HGPRTase-deficient mouse S49 cells assessed as growth inhibition after 72 hrs by trypan blue exclusion assay. It is filed as functional, cell-based. Particulars: S49, 72 h. An outline of the steps: as §1
In data set [3] the test system is S49. Kind of data set: Cytotoxicity against HGPRTase- and protein kinase-deficient mouse S49 cells assessed as growth inhibition at 1 mM. It is filed as functional, cell-based. Put shortly: as §1
Data set [4] has as its system S49. Kind of data set: Cytotoxicity against wild type mouse S49 cells assessed as growth inhibition after 24 hrs by time-course study. Type of data set: functional, cell-based.
The test system of data set [5] is S49. In words: Cytotoxicity against HGPRTase-deficient mouse S49 cells assessed as growth inhibition at 100 uM after 72 hrs by trypan blue exclusion assay. Type of data set: functional, cell-based. An outline of the steps: as §1
The subject of data set [6] is S49. Kind of data set: Cytotoxicity against HGPRTase-deficient mouse S49 cells assessed as growth inhibition at 1000 uM after 72 hrs by trypan blue exclusion assay. Type of data set: functional, cell-based. Put shortly:
as §1

Data set [7] relates to S49. In words: Cytotoxicity against wild type mouse S49 cells assessed as growth inhibition at 200 uM after 72 hrs by trypan blue exclusion assay. It is filed as functional. Conditions: S49, 72 h, read-out: GI. An outline of the steps: as §1
The nature of data set [8]: Drug degradation in Eagle's medium containing 10 % heat-inactivated horse serum assessed as parent compound after 3 days by reverse-phase liquid chromatography. It is filed as physicochemical. Particulars: read-out: Stability. Put shortly: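 Agent at 0.5 mM was incubated without cells for 3 days at 37 °C in Dulbecco's modified Eagle medium with 10% heat-inactivated horse serum. Aliquots were diluted 5:1 with methanol, filtered (0.45 μm), and analysed by reverse-phase C18 LC.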

Data set [9] concerns S49. Kind of data set: Cytotoxicity against HGPRTase-, protein kinase- and phosphodiesterase-deficient mouse S49 cells assessed as growth inhibition. It is filed as functional, cell-based. An outline of the steps:
as §1

For data set [10], the system named is S49. Kind of data set: Cytotoxicity against HGPRTase-deficient mouse S49 cells assessed as growth inhibition in presence of 4-(3-butoxy-4-methoxybenzyl)-2-imidazolone.
The test system of data set [11] is S49. In words: Cytotoxicity against HGPRTase-deficient mouse S49 cells assessed as growth inhibition in presence of theophylline.
Data set [12] deals with S49. In words: Cytotoxicity against HGPRTase- and protein kinase-deficient mouse S49 cells assessed as growth inhibition. It is filed as functional, cell-based. An outline of the steps:
as §1

Data set [13] deals with S49. In words: Cytotoxicity against HGPRTase-deficient mouse S49 cells assessed as growth inhibition at 500 uM after 20 to 49 hrs by time-course study. Type of data set: functional, cell-based. Put shortly:
(§2)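 Growth of HGPRTase-deficient S49 cells was followed over time with 0.5 mM agent, compared with drug-free cultures. The cAMP comparator was given with 0.2 mM theophylline.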

The subject of data set [14] is S49. Kind of data set: Cytotoxicity against HGPRTase-deficient mouse S49 cells assessed as growth inhibition at 500 uM after 20 to 49 hrs by time-course study in presence of theophylline. It is filed as functional, cell-based. An outline of the steps:
as §2

Activity calls are given as the source filed them. The rule behind the calls is not given here.

In the case of `OC[C@H]1O[C@@H](n2cnc3c(S)ncnc32)[C@H](O)[C@@H]1O` [THIOINOSINE], the EC50 in the data set with S49 [1] was determined as 0.25 µM; in the data set with S49 [2], 400 µM.
With `CCCC(=O)O[C@@H]1[C@@H]2OP(=O)(O)OC[C@H]2O[C@H]1n1cnc2c(N)ncnc21`, the “growth inhibition (GI)” value in the data set with S49 [3] is “inactive”.
Regarding `Sc1ncnc2nc[nH]c12` [MERCAPTOPURINE ANHYDROUS], the EC50 in the data set with S49 [1] is 8 µM; in the data set with S49 [2], more than 1000 µM. Further, the “growth inhibition (GI)” value in the data set with S49 [4] was “Active”.
For `CC(=O)O[C@@H]1[C@@H]2OP(=O)(O)OC[C@H]2O[C@H]1n1cnc2c(=S)[nH]cnc21`, the figures for the EC50 in the data set on S49 [1] and with S49 [2] were 210 µM and 655 µM, respectively.
On to `CCCCCCCCCCCCCCCCCCCCCC(=O)O[C@@H]1[C@@H]2OP(=O)(O)OC[C@H]2O[C@H]1n1cnc2c(=S)[nH]cnc21`, for which the EC50 with S49 [2] is 120 µM.
Turning to `CC(C)C(=O)O[C@@H]1[C@@H]2OP(=O)(O)OC[C@H]2O[C@H]1n1cnc2c(=S)[nH]cnc21`, the 50% effective concentration (EC50) with S49 [1] is 23 µM; with S49 [2], 479 µM.
`CCCCCCCCCCCC(=O)O`: the “growth inhibition (GI)” value in the data set on S49 [5] is “inactive”.
With `CC(C)C(=O)O`, the “growth inhibition (GI)” value in the data set on S49 [6] is “inactive”.
For `CCCCCCCCCCCC(=O)O[C@@H]1[C@@H]2OP(=O)(O)OC[C@H]2O[C@H]1n1cnc2c(=S)[nH]cnc21`, the EC50 came to 10 µM in the data set on S49 [1] and 109 µM in the data set on S49 [2].
For the compound `CCCCCCCCCCCCCCCC(=O)O` [PALMITIC ACID], the concentration for a half-maximal effect (EC50) in the data set on S49 [2] was 500 µM.
As to `O=P1(O)OC[C@H]2O[C@@H](n3cnc4c(=S)[nH]cnc43)[C@H](O)[C@@H]2O1`, the inhibition of growth at 200 µM with S49 [7] came out at 40%. The EC50 in the data set on S49 [1] was 200 µM; in the data set on S49 [2] it was more than 1000 µM.
Take `CCCCCCCCCCCCCCCC(=O)O[C@@H]1[C@@H]2OP(=O)(O)OC[C@H]2O[C@H]1n1cnc2c(=S)[nH]cnc21`: the EC50 was determined as 6 µM in the data set on S49 [1] and 65 µM in the data set with S49 [2]. Moreover, the remaining at 72 h in data set [8] was determined as 20%. In addition, the “growth inhibition (GI)” value in the data set with S49 [9], in the data set with S49 [10] and in the data set with S49 [11] was “Active” throughout.
On to `CCCC(=O)O[C@@H]1[C@@H]2OP(=O)(O)OC[C@H]2O[C@H]1n1cnc2c(=S)[nH]cnc21`, for which the EC50 with S49 [1] came to 137 µM; in the data set with S49 [2] it was 426 µM; in the data set on S49 [12], 250 µM.
In the case of `CCCCCC(=O)O` [HEXANOATE], in the data set with S49 [2], the EC50 is more than 1000 µM.
Take `CC(C)(C)C(=O)O[C@@H]1[C@@H]2OP(=O)(O)OC[C@H]2O[C@H]1n1cnc2c(=S)[nH]cnc21`: the EC50 with S49 [1] stood at 33 µM; in the data set on S49 [2], 237 µM.
`CCCCCC(=O)O[C@@H]1[C@@H]2OP(=O)(O)OC[C@H]2O[C@H]1n1cnc2c(=S)[nH]cnc21`: the EC50 with S49 [1] stood at 10 µM; in the data set on S49 [2], 210 µM.
In the case of `CCCC(=O)Nc1ncnc2c1ncn2[C@@H]1O[C@@H]2COP(=O)(O)O[C@H]2[C@H]1OC(=O)CCC`, the “growth inhibition (GI)” value in the data set on S49 [13] and in the data set with S49 [14] was “Active” throughout.
